Measurements published in ChEMBL document CHEMBL1122909, “Psoralenamines. 3. Synthesis, pharmacological behavior, and DNA binding of 5-(aminomethyl)-8-methoxy-, 5-[[(3-aminopropyl)oxy]methyl]-, and 8-[(3-aminopropyl)oxy]psoralen derivatives” (1985).

Assays:
Nucleic Acid = test: Evaluated for photo-cross-linking of DNA; type: functional
In short: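 Sonicated calf thymus DNA (200 µg) plus psoralen 0.1–100 µg/mL in 10 mM Tris-HCl, 1 mM EDTA, pH 7.0. Irradiated 30 min (~365 nm, 24 kJ/m2), heated 100 °C 5 min, ice-cooled. Double- vs single-stranded DNA resolved on hydroxylapatite with 50–500 mM phosphate gradient. The concentration giving 50% cross-linked DNA is expressed relative to 8-MOP.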

Mus musculus = test: Evaluated in vivo for its photosensitization activity, against increase in skin thickness relative to that of 8-MOP.; type: functional; design: unit: % of 8-MOP
In short: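 Female hairless Hr/Hr mice, 4–6 weeks, 5–28 per group. Compound given ip at 0.6, 6 or 60 mg/kg (reported at 6 mg/kg). UVA from four TL20W/09 tubes after 5 min–2 h, 4 J cm-1 as printed. Skin-fold thickness measured by caliper 24 h post-irradiation, expressed relative to 8-MOP (=100%).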

NHIK3025 [1] = test: Evaluated for DNA. photo-cross-linking in cell line NHIK 3025 cross-linking affinity measured by alkaline elution technique.; type: functional, Homo sapiens
In short: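 NHIK 3025 cells (~10^6) labelled 16 h with [3H]thymidine (1 µCi/mL). Psoralen in PBS at 1–90 µg/mL, 10-min equilibration, then irradiation 0.8 J/cm2 at ~365 nm. Cells trypsinized and lysed on 2-µm filter (0.2% Sarcosyl, 2 M NaCl, 40 mM EDTA, pH 10), then eluted at pH 12.2. Relative efficiency vs 8-MOP is read from concentrations giving similar elution retardation.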

NHIK3025 [2] = test: Evaluated in vitro for phototoxic effect on human cell line NHIK 3025, assay performed using threefold dilution and result reported by one dilution step.; type: functional
Tetrahymena thermophila [3] = test: Evaluated for DNA photo-cross-linking in Tetrahymena thermophila and relative cross-linking affinity measured by the alkaline elution technique.; type: functional
In short: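 Tetrahymena thermophila ~2×10^5 cells prelabelled with [3H]thymidine; phototreated with psoralen in 10 mM Tris-HCl pH 7.4 at ~365 nm. Interstrand cross-links are measured by alkaline elution: cells lysed on 2-µm filter (0.2% Sarcosyl, 2 M NaCl, 40 mM EDTA, pH 10), eluted at pH 12.2. Efficiency relative to 8-MOP is taken from concentrations giving similar elution retardation.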

Tetrahymena thermophila [4] = test: Evaluated in vitro for phototoxic effect on ciliate Tetrahymena thermophila cells; type: functional

COc1c2occc2c(CN2CCCCC2)c2ccc(=O)oc12.Cl
Photo-cross-linking of DNA (Nucleic Acid): 0.3 | Photosensitization (Mus musculus): 238 | DNA crosslinking (NHIK3025 [1]): 19 | Phototoxic effect (NHIK3025 [2]): 3 | DNA photo-crosslinking (Tetrahymena thermophila [3]): 8

COc1c2occc2c(COCCCO)c2ccc(=O)oc12
Photo-cross-linking of DNA (Nucleic Acid): < 0.07

COc1c2occc2c(CN2CCOCC2)c2ccc(=O)oc12.Cl
Photo-cross-linking of DNA (Nucleic Acid): 0.1 | Photosensitization (Mus musculus): 154 | DNA crosslinking (NHIK3025 [1]): <1 | Phototoxic effect (NHIK3025 [2]): 0.3 | DNA photo-crosslinking (Tetrahymena thermophila [3]): 6 | Phototoxic effect (Tetrahymena thermophila [4]): 0.3

COc1c2occc2c(CO)c2ccc(=O)oc12
Photo-cross-linking of DNA (Nucleic Acid): 0.07

COc1c2occc2c(CN(C)C)c2ccc(=O)oc12.Cl
Photo-cross-linking of DNA (Nucleic Acid): 0.6 | Photosensitization (Mus musculus): 194 | DNA crosslinking (NHIK3025 [1]): 24 | Phototoxic effect (NHIK3025 [2]): 7 | DNA photo-crosslinking (Tetrahymena thermophila [3]): 14 | Phototoxic effect (Tetrahymena thermophila [4]): 15

COc1c2occc2c(CN(CCO)CCO)c2ccc(=O)oc12.Cl
Photo-cross-linking of DNA (Nucleic Acid): 0.2 | Photosensitization (Mus musculus): 339 | DNA crosslinking (NHIK3025 [1]): 1 | Phototoxic effect (NHIK3025 [2]): 3 | DNA photo-crosslinking (Tetrahymena thermophila [3]): 3 | Phototoxic effect (Tetrahymena thermophila [4]): 0.3

COc1c2occc2c(CN2CCN(C)CC2)c2ccc(=O)oc12.Cl
Photo-cross-linking of DNA (Nucleic Acid): 0.2 | Photosensitization (Mus musculus): 325 | DNA crosslinking (NHIK3025 [1]): 9 | Phototoxic effect (NHIK3025 [2]): 5 | Phototoxic effect (Tetrahymena thermophila [4]): 10

C[N+](C)(C)CCCOc1c2occc2cc2ccc(=O)oc12.[Br-]
Photo-cross-linking of DNA (Nucleic Acid): 1.1 | Photosensitization (Mus musculus): 477 | DNA crosslinking (NHIK3025 [1]): 3 | Phototoxic effect (NHIK3025 [2]): 15 | DNA photo-crosslinking (Tetrahymena thermophila [3]): 5 | Phototoxic effect (Tetrahymena thermophila [4]): 3

COc1c2occc2c(C[N+](C)(C)C)c2ccc(=O)oc12.[Cl-]
Photo-cross-linking of DNA (Nucleic Acid): 0.1 | Photosensitization (Mus musculus): 140 | DNA crosslinking (NHIK3025 [1]): 3 | Phototoxic effect (NHIK3025 [2]): 1 | DNA photo-crosslinking (Tetrahymena thermophila [3]): 2 | Phototoxic effect (Tetrahymena thermophila [4]): 0.3

COc1c2occc2c(CN)c2ccc(=O)oc12.Cl
Photo-cross-linking of DNA (Nucleic Acid): 2.1 | Photosensitization (Mus musculus): 172 | DNA crosslinking (NHIK3025 [1]): 8 | Phototoxic effect (NHIK3025 [2]): 1 | DNA photo-crosslinking (Tetrahymena thermophila [3]): 3 | Phototoxic effect (Tetrahymena thermophila [4]): 5

CC[N+](CC)(CC)Cc1c2ccoc2c(OC)c2oc(=O)ccc12.[Cl-]
Photo-cross-linking of DNA (Nucleic Acid): 0.05 | Photosensitization (Mus musculus): 133 | DNA crosslinking (NHIK3025 [1]): 8 | Phototoxic effect (NHIK3025 [2]): 3 | DNA photo-crosslinking (Tetrahymena thermophila [3]): 14 | Phototoxic effect (Tetrahymena thermophila [4]): 5

O=c1ccc2cc3ccoc3c(OCCO)c2o1
Photo-cross-linking of DNA (Nucleic Acid): 1

CN1CC[N+](C)(CCCOc2c3occc3cc3ccc(=O)oc23)CC1.[Br-]
Photo-cross-linking of DNA (Nucleic Acid): 2.5 | Photosensitization (Mus musculus): 463 | DNA crosslinking (NHIK3025 [1]): 7 | Phototoxic effect (NHIK3025 [2]): 10 | DNA photo-crosslinking (Tetrahymena thermophila [3]): 2 | Phototoxic effect (Tetrahymena thermophila [4]): 10

COc1c2occc2cc2ccc(=O)oc12 [METHOXSALEN]
Photo-cross-linking of DNA (Nucleic Acid): 1 | Photosensitization (Mus musculus): 100 | DNA crosslinking (NHIK3025 [1]): 100 | Phototoxic effect (NHIK3025 [2]): 100 | DNA photo-crosslinking (Tetrahymena thermophila [3]): 100 | Phototoxic effect (Tetrahymena thermophila [4]): 100

Br.CCN(CC)CCCOc1c2occc2cc2ccc(=O)oc12
Photo-cross-linking of DNA (Nucleic Acid): 1.8 | Photosensitization (Mus musculus): 357 | DNA crosslinking (NHIK3025 [1]): 190 | Phototoxic effect (NHIK3025 [2]): 100 | DNA photo-crosslinking (Tetrahymena thermophila [3]): 170 | Phototoxic effect (Tetrahymena thermophila [4]): 150

COc1c2occc2c(COCCC[N+](C)(C)C)c2ccc(=O)oc12.[Br-]
Photo-cross-linking of DNA (Nucleic Acid): 0.1 | DNA crosslinking (NHIK3025 [1]): 1 | Phototoxic effect (NHIK3025 [2]): 3 | DNA photo-crosslinking (Tetrahymena thermophila [3]): 4 | Phototoxic effect (Tetrahymena thermophila [4]): <0.3

COc1c2occc2c(CN(C)CCO)c2ccc(=O)oc12.Cl
Photo-cross-linking of DNA (Nucleic Acid): 0.5 | Photosensitization (Mus musculus): 306 | DNA crosslinking (NHIK3025 [1]): 15 | Phototoxic effect (NHIK3025 [2]): 2 | Phototoxic effect (Tetrahymena thermophila [4]): 3

COc1c2occc2c(CN(C(C)C)C(C)C)c2ccc(=O)oc12.Cl
Photo-cross-linking of DNA (Nucleic Acid): 0.15 | Photosensitization (Mus musculus): 87 | DNA crosslinking (NHIK3025 [1]): 12 | Phototoxic effect (NHIK3025 [2]): 2 | Phototoxic effect (Tetrahymena thermophila [4]): 10

COCc1c2ccoc2c(OC)c2oc(=O)ccc12
Photo-cross-linking of DNA (Nucleic Acid): 0.04
